Measured values taken from paper PMC10570129 (iScience, 2023).
Like-named read-outs stand apart in the source and are kept apart here.

Columns and labels:
[1] = molecular target: PahK (Cycloclasticus sp. P1); assay: SPR
[2] = molecular target: PahR (Cycloclasticus sp. P1); assay: SPR
[3] = molecular target: PahP (Cycloclasticus sp. P1); assay: SPR
[4] = molecular target: PahP (Cycloclasticus sp. P1); assay: SPR; remark: listed apart in the source
[5] = molecular target: PahP (Cycloclasticus sp. P1); assay: SPR; remark: listed apart in the source
[6] = molecular target: PahP-YFP (Cycloclasticus sp. P1); assay: FRET or BRET
[7] = molecular target: mutated PahP (Tyr42‒Gly42, Leu135‒Ala135, Tyr-215‒Ala215, Leu-254‒Ala254); assay: SPR, PAHs on site-mutated PahP; assay type: binding, Cycloclasticus sp. P1; conditions: range over mutated PahP and five PAHs
In short: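 Biacore T200 SPR. PahP protein was diluted in 10 mM sodium acetate (pH 5.5) and amine-coupled to a CM5 chip. PAHs were diluted to 50 μM in PBS running buffer with 5% DMSO. They were injected over the PahP surface for 120 s at 30 μL/min. Running buffer without PAH was the negative control.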

PahS = assay: SPR, PAHs injected over PahS sensor chip; assay type: binding, Cycloclasticus sp. P1; conditions: read-out: KD of PahS for PAH, 20°C
In short: (§1)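 Biacore T200 SPR. The PahS protein, at 30 μg/mL in 10 mM sodium acetate (pH 5.5), was covalently immobilised on an L1 chip by primary amine coupling. Each PAH was diluted to 50 μM in PBS running buffer containing 5% DMSO. It was injected for 120 s at 30 μL/min. PAH-free running buffer served as the negative control.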

PahP = assay: SPR, PAHs injected over PahP sensor chip; assay type: binding, Cycloclasticus sp. P1; conditions: read-out: KD of PahP for PAH
[8] = molecular target: mutated PahS (Leu370‒Ala370, Leu444‒Ala444, Ala452‒Gly452); assay: SPR, PAHs on site-mutated PahS; assay type: binding, Cycloclasticus sp. P1; conditions: range over three mutated proteins and five PAHs
In short: as §1

PahP binding to PahS = assay: SPR, PahP bound to PAH in advance, injected over PahS sensor chip; design: species or system Cycloclasticus sp. P1; conditions: PahP binds PAH first
[9] = molecular target: PahP and PahR of the PahK-PahP and PahK-PahR reporter cells; assay: FRET or BRET

For PahS (natural protein), the Kd [1] was 174 µM, the Kd [2] was 119 µM and the Kd [3] was 0.092 µM. For the same compound, the Kd [4] was 0.00212 µM and the Kd [5] was 0.00297 µM.
With CFP-PahS (natural protein) the FRET efficiency [6] was 19.7%.
For `c1ccc2ccccc2c1` [naphthalene], the “KD of site-mutated PahP with PAHs” value [7] was 10^−3 to 10^−4 M, the Kd (PahS) was 0.0146 µM and the Kd (PahP) was 0.0053 µM. For the same compound, the “KD of the mutated PahS proteins with PAHs” value [8] was 10^−3 to 10^−4 M.
For `c1ccc2c(c1)ccc1ccccc12` [phenanthrene], the “binding affinity of PahP with PahS compared to that without PAH” value (PahP binding to PahS) was “lowered”, the “KD of site-mutated PahP with PAHs” value [7] was 10^−3 to 10^−4 M and the Kd (PahS) was 0.0214 µM. For the same compound, the Kd (PahP) was 0.0196 µM and the “KD of the mutated PahS proteins with PAHs” value [8] was 10^−3 to 10^−4 M.
PahK (natural protein) gave a Kd [2] of 0.0189 µM and a Kd [3] of 0.0098 µM.
`c1ccc2c(c1)Cc1ccccc1-2` [fluorene] was tested, and the “KD of site-mutated PahP with PAHs” value [7] was 10^−3 to 10^−4 M, the Kd (PahS) was 0.179 µM and the Kd (PahP) was 0.0174 µM. The “KD of the mutated PahS proteins with PAHs” value [8] was 10^−3 to 10^−4 M.
CFP-PahK (natural protein) was tested, and the FRET efficiency [9] was 16.7 to 21.4%.
For `c1cc2ccc3cccc4ccc(c1)c2c34` [pyrene], the “binding affinity of PahP with PahS compared to that without PAH” value (PahP binding to PahS) was “lowered”, the “KD of site-mutated PahP with PAHs” value [7] was 10^−3 to 10^−4 M and the Kd (PahS) was 0.0211 µM. The Kd (PahP) was 0.0144 µM and the “KD of the mutated PahS proteins with PAHs” value [8] was 10^−3 to 10^−4 M.
With `c1ccc2cc3ccccc3cc2c1` [anthracene] the “KD of site-mutated PahP with PAHs” value [7] was 10^−3 to 10^−4 M, the Kd (PahS) was 0.0217 µM and the Kd (PahP) was 0.041 µM. For the same compound, the “KD of the mutated PahS proteins with PAHs” value [8] was 10^−3 to 10^−4 M.
